bCat KO growth = primary screen for growth suppressors in beta-catenin knockout HCT116 cells (colon tumor, human). viability, % at 10 µM. AID 818, 2007. hit rate 1.5% among 140,000. HCT116 beta-catenin knockout viability, CellTiter-Glo, 60 h; hits give low values;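 active = viability at or under a set limit, the compound median less 4 SD, cut at about 6% in these data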;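 also: 0% = Hyamine 1622 control at 20 µM and 100% = untreated cell control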
Fibroblast inh = antiproliferative effect on LL 47 fibroblasts – human, LL 47 cells, CellTiter-Glo luminescence, primary screen | LL 47 human lung fibroblast viability, ATP luminescence; hits give low values | viability, % at 10 µM | hit rate 1.1% among 85,000 | AID 719, 2007;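 active = viability at or below 50% in the single dose screen; inactive = viability above 50%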;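 also: compound exposure lasted 72 h before the ATP readout; 100% = median luminescence of untreated cell-only wells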
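Material: human lung fibroblast line LL 47, low passage; Evaluation: viability percentage against median untreated-cell control; Buffer or medium: 15% FBS in IMEM; Incubation: 72 h compound exposure at 37 °C after overnight plating; Dosing: 0.1% DMSO in all compound wells; Measured by: CellTiter-Glo luminescence.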
PTEN del growth = growth suppression of PTEN-null HCT116, primary screen, cell-based, CellTiter-Glo | HCT116 PTEN-null viability, 60 h; hits give low values | viability, % at 10 µM | hit rate 1.2% among 140,000;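 active = viability at or below a set limit, 4 SD under the median of all tested compounds, cut at about 3.7% in these data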;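 also: PTEN knockout HCT116 line with beta catenin targeted HCT116 as companion control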
Phagocytosis inh = inhibitors of macrophage phagocytosis, primary screen, imaging, J774A.1 cells, IgG beads | J774A.1 macrophage IgG-bead phagocytosis | inhibition, % at 5 µM | hit rate 0.07% among 110,000;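 active = inhibition above the mean of the plate negative controls plus 5 SD, cut at about 13% in these data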;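 also: phagocytic index as fraction of beads internalized from green versus red external bead signal; plate controls were DMSO negative control for no effect and cytochalasin-D positive control for full effect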
H69AR growth 86K = proliferation blockers of H69AR lung cancer cells, primary screen, cell-based, human, 86K library; H69AR lung tumor viability, ATP luminescence, 72 h; hits give low values; viability, % at 10 µM; hit rate 6% among 85,000;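 active = viability at or below 40%; inactive = viability above 40%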;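 also: multidrug resistant small cell line overexpressing MRP-1 efflux transporter; 100% = mean luminescence of untreated control wells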
HUVEC inhibit = inhibitors of HUVEC proliferation, primary screen, cell-based, 384-well; CellTiter-Glo luminescence, 72 h; hits give low values; hit rate 1.1% among 86,000; viability, % at 10 µM (by protocol);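 active = viability at or below 30%; inactive = viability above 30%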;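 also: 100% = median luminescence of DMSO-only cell control wells on each plate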
Numbers without * were called inactive; . = no result shown. Only a selection was taken, and hits are over-represented in it overall.

SMILES | bCat KO growth | Fibroblast inh | PTEN del growth | Phagocytosis inh | H69AR growth 86K | HUVEC inhibit
Cc1onc(-c2ccccc2)c1C(=O)Nc1sc2c(c1C#N)CCC2 | 35.6 | 75.9 | 25.8 | -1.2 | 16.1* | 67.8
Cc1onc(-c2ccccc2)c1C(=O)NC(=S)Nc1sc2c(c1C#N)CCCC2 | 93.3 | . | 97.7 | -8.2 | . | .
COc1cccc(-c2cc(C(F)(F)F)n3ncc(C(=O)NCC4CCCO4)c3n2)c1 (centres undefined) | 76.5 | 104.0 | 76.8 | -0.6 | 59.7 | 70.3
CCOc1ccc(OCC)c(-c2c(=O)n(OCc3ccc(C(C)(C)C)cc3)c3ccccc3[n+]2[O-])c1 | 74.2 | . | 72.0 | . | . | .
Cc1ccc(OCCn2c(=O)cnc3ccccc32)cc1 | 14.0 | 57.8 | 14.6 | . | 19.0* | 40.2
C=CCNC(=S)NNC(=O)c1ccc(OCCC)cc1 | 99.1 | 99.2 | 91.7 | . | 101.8 | 97.8
CN(C(=O)c1cnc(N2CCN(c3ncccn3)CC2)c2ccccc12)c1ccc(Cl)cc1 | 59.8 | 98.1 | 42.2 | . | 45.6 | 70.5
O=C(Nc1ccc(N2CCN(C(=O)c3ccco3)CC2)cc1)c1ccccc1F | 99.5 | 98.5 | 85.2 | 1.7 | 58.4 | 96.3
Nc1cc2nsnc2cc1Br | 1.8* | . | 10.1 | . | . | .
CCN(Cc1ccccc1)S(=O)(=O)c1ccc(C(=O)N2CCN(c3nc4ccccc4s3)CC2)cc1 | 58.2 | . | 58.2 | -3.6 | . | .
Cc1[nH]c2c(C)cccc2c1CCNC(=O)c1ccc2c(c1[N+](=O)[O-])C(=O)c1ccccc1C2=O | 2.1* | . | 2.0* | . | . | .
CC(=O)c1cccc(NC(=O)C(OC(=O)/C=C/c2ccc3c(c2)OCO3)c2ccccc2)c1 (centres undefined) | 95.8 | . | 88.4 | -0.7 | . | .
Cc1cc(S(=O)(=O)Nc2cccnc2)c(C)s1 | 92.2 | 103.2 | 94.2 | -1.9 | 105.6 | 89.9
Cc1nc2ccccc2c(=O)n1/N=C/c1c(O)ccc2oc3c(c12)CCCC3 | 4.9* | 63.6 | 3.0* | 0.6 | 65.0 | 77.1
CCOc1ccc2nc(NC3=NC(c4ccc(OC)cc4)CC(=O)N3)nc(C)c2c1 (centres undefined) | 1.4* | . | 1.8* | . | . | .
O=C1N/C(=C\c2ccc(O)cc2)C(=O)c2ccccc21 | 5.8* | . | 6.6 | 2.7 | . | .
CC(=O)c1ccc(NC(=S)NC(=O)c2c(Cl)c(C)nn2C)cc1 | 99.0 | . | 99.5 | -4.7 | . | .
COc1ccccc1NC(=O)Cn1nc(-c2ccc(Cl)cc2)c2ccccc2c1=O | 9.3 | 104.6 | 14.4 | -1.3 | 35.2* | 89.2
COc1ccc(-n2nnnc2SCC(=O)Nc2ccc3c(c2)OCCO3)cc1OC | 76.6 | 98.9 | 87.3 | -1.5 | 21.2* | 91.1
Cc1noc(C)c1C(=O)Nc1sc(C)c(-c2ccccc2)c1C#N | 85.9 | 94.9 | 94.8 | 0.0 | 32.0* | 57.3
Cc1nc2c(ccc3nc(NC(=O)Cc4ccccc4)sc32)s1 | 60.1 | . | 53.6 | . | . | .
CS(=O)(=O)N(CCc1ccccc1)CC(=O)NCc1ccccn1 | 94.7 | 102.5 | 94.6 | -0.5 | 96.8 | 102.3
O=C(NCCO)c1c(O)c2cccc3c2n(c1=O)CC3 | 88.1 | 97.0 | 98.8 | 1.2 | . | 91.1
Cc1ccc(-c2nn(-c3ccccc3)c3[nH]c(=O)c(CNCCN(C)C)cc23)cc1 | . | 74.1 | . | 0.9 | 17.2* | 42.7
N#Cc1c(NCCN)nc(-c2ccco2)c2c1CCCC2 | 6.1 | 40.8* | 5.6 | -1.5 | 7.1* | 67.0
SMILES | bCat KO growth | Fibroblast inh | PTEN del growth | Phagocytosis inh | H69AR growth 86K | HUVEC inhibit
CCOc1ccc(CN(C(=O)c2oc3cc(C)ccc3c2C)C2CCS(=O)(=O)C2)cc1 (centres undefined) | 16.2 | 85.7 | 16.5 | -1.2 | 11.3* | 49.9
O=C(COc1ccc(Cl)cc1Cl)Nc1ccccn1 | 71.9 | 48.4* | 57.8 | -2.7 | 53.5 | 44.9
CCOc1ccc(C(=O)/C=C/c2cn(CN3CCN(C)CC3)c3ccccc23)cc1 | 108.2 | 106.8 | 92.7 | . | 84.3 | 74.4
COC(=O)c1oc2c(c1C)C1(CCC2)SCCS1 | 88.3 | 87.2 | 91.5 | -1.0 | 36.8* | 87.7
Cc1ccc(-c2noc(CSc3nnnn3C3CCCCC3)n2)cc1 | 91.7 | 97.2 | 89.4 | -0.1 | 85.8 | 82.2
CC(C)(O[C@@H]1O[C@H](CO)[C@@H](O)[C@H](O)[C@H]1O)[C@H]1Cc2cc3ccc(=O)oc3cc2O1 | 101.8 | . | 94.9 | . | . | .
CCOC(=O)COc1ccc(S(=O)(=O)Nc2cccc(SC)c2)cc1 | 92.1 | 47.0* | 87.0 | -1.6 | 105.5 | 13.7*
CCOc1ccc(C2=Nn3c(nnc3-c3ccco3)SC2)cc1 | 98.4 | 92.9 | 97.6 | . | 76.2 | 97.6
Cn1c(=O)c(C(=O)NCCO)c(O)c2ccccc21 | 100.5 | 105.2 | 102.7 | -0.2 | 92.4 | 103.9
CC(C)c1ccc(N(CC(=O)Nc2ccc(S(=O)(=O)N3CCOCC3)cc2)S(C)(=O)=O)cc1 | 95.5 | 93.3 | 84.3 | 2.7 | 30.2* | 85.9
O=C(Nc1cccc(C(F)(F)F)c1)c1cc(-c2ccc(F)cc2)on1 | 102.2 | 102.6 | 93.0 | 1.4 | 93.2 | 54.9
O=C(CCl)Nc1cccc(-c2cnc3ccccc3n2)c1 | 5.1* | 2.7* | 3.0* | -0.6 | 1.5* | 4.1*
CC(C)(C)c1ccc(/C=C/C(=O)c2ccc(NC3=NCCCS3)cc2)cc1 | 1.1* | . | 0.9* | -2.0 | . | .
COc1ccc(CCNC(=O)C2CCN(Cc3nc(-c4ccccc4C)oc3C)CC2)cc1OC | 74.2 | 94.0 | 73.6 | -1.3 | 87.6 | 68.8
NC(=O)Nc1ccc(C(=O)OCC(=O)Nc2ccc([N+](=O)[O-])cc2C(F)(F)F)cc1 | 87.4 | . | 87.8 | 0.3 | . | .
O=[N+]([O-])c1ccc(/C=N/n2c(CO)nc3ccccc32)s1 | 11.8 | . | 7.4 | -9.7 | . | .
Cc1ccc(-c2noc(CCC(=O)NC3CCCc4ccccc43)n2)cc1 (centres undefined) | 80.5 | 104.6 | 87.0 | 4.4 | 19.7* | 87.9
CC1CCCN(C(=O)C2CCN(CC3CC=CCC3)CC2)C1 (centres undefined) | 90.1 | 103.8 | 91.2 | -0.4 | 92.1 | 98.7
COc1ccc(S(=O)(=O)Nc2cc3c(C(C)=O)c(C)oc3c3ccccc23)cc1 | 18.9 | 50.6 | 19.1 | 6.4 | 24.6* | 37.0
Cc1c(CCO)sc[n+]1CC(=O)OCCC12CC3CC(CC(C3)C1)C2 | 93.0 | . | 96.1 | -3.6 | . | .
Cc1ccc(OCc2nnc(SCC(=O)c3ccccc3)n2Cc2ccco2)cc1 | 66.3 | . | 72.8 | -0.3 | . | .
CC(C)(C)n1nc2c(c1NC(=O)c1cccc(C(F)(F)F)c1)CS(=O)C2 (centres undefined) | 86.3 | 96.1 | 95.9 | -2.0 | 96.4 | 96.6
O=C(Nc1ccc2oc(-c3cccnc3)nc2c1)c1cccnc1 | 98.3 | 111.2 | 95.4 | -1.9 | 99.2 | 88.4
CN(C)S(=O)(=O)c1cccc2c1C(=O)c1ccccc1C2=O | 83.2 | . | 87.8 | . | . | .
COc1ccc(-c2nnn(CC(=O)NC3CCCc4ccccc43)n2)cc1OC (centres undefined) | . | 66.1 | . | -0.6 | 24.8* | 99.9
Cc1ccc(S(=O)(=O)N2CCOCC2)cc1NC(=O)COc1ncnc2ccccc12 | 93.0 | . | 99.7 | 11.9 | . | .

Compound activity from PubChem BioAssay.
